In publication PMC7263024 (General and comparative endocrinology, 2019):
Entries after “also recorded” stand apart in the source; their conditions may differ.

Tests used:
Mc2r and Mc5r orthologs = conditions: ref Thomas et al., 2018, Dores et al., Barney et al., 2019; cited from earlier work
hMc2r = conditions: ref Metherell et al., 2005; Sebag and Hinkle, 2007; cited from earlier work
zebrafish Mc4r = conditions: 2013, cited from earlier work
gMc1r/gMrap1 = test: cAMP-reporter gene assay, gMc1r co-expressed with gMrap1; format: cell-based, spotted gar (Lepisosteus oculatus); conditions: Fig. 3A, vs gMc1r alone; for effect of gMrap1 co-expression on Vmax value: hACTH(1–24) p < 0.001, NDP-MSH p = 0.02, T-test; for effect of gMrap1 co-expression on ligand sensitivity: p = 0.90 (hACTH(1–24)), p = 0.92 (NDP-MSH)
Procedure, shortened: (§1)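 CHO cells (F12K, 10% FBS, 37 °C, 5% CO2) nucleofected with 2 μg each of gar receptor cDNA, with or without gar Mrap1 or Mrap2, plus CRE-luciferase. After 48 h, stimulated 4 h at 37 °C in serum-free medium with hACTH(1–24) 10−13–10−6 M or NDP-MSH 10−12–10−6 M. Luminescence read after a 5 min luciferase reagent step. Medium-only background subtracted. EC50 from Michaelis-Menten fits; triplicates.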

gMc1r/gMrap2 = test: cAMP-reporter gene assay, gMc1r co-expressed with gMrap2; format: cell-based, spotted gar (Lepisosteus oculatus); conditions: Fig. 3B, vs gMc1r alone; for effect of gMrap2 co-expression on Vmax value: hACTH(1–24) P = 0.43, NDP-MSH p = 0.42, T-test; for effect of gMrap2 co-expression on ligand sensitivity: p = 0.12 (hACTH(1–24)), p = 0.28 (NDP-MSH)
Procedure, shortened: as §1

gMc3r/gMrap2 = test: cAMP-reporter gene assay, gMc3r co-expressed with gMrap2; format: cell-based, spotted gar (Lepisosteus oculatus); conditions: Fig. 4B, vs gMc3r alone; for effect of gMrap2 co-expression on Vmax value: hACTH(1–24) p – 0.99, NDP-MSH p > 0.001 (so in the source), T-test; for effect of gMrap2 co-expression on ligand sensitivity: p = 0.98 (both ligands)
gMc3r/gMrap1 = test: cAMP-reporter gene assay, gMc3r co-expressed with gMrap1; format: cell-based, spotted gar (Lepisosteus oculatus); conditions: Fig. 4A, vs gMc3r alone; for effect of gMrap1 co-expression on ligand sensitivity: p = 0.49 (hACTH(1–24)), p = 0.98 (NDP-MSH)
Procedure, shortened: as §1

gMc1r = test: cAMP-reporter gene assay, gMc1r expressed alone; format: cell-based, spotted gar (Lepisosteus oculatus); conditions: comparison of EC50 values, p < 0.001
gMc3r = test: cAMP-reporter gene assay, gMc3r expressed alone; format: cell-based, spotted gar (Lepisosteus oculatus); conditions: p = 0.03
gMc5r/gMrap2 = test: cAMP-reporter gene assay, gMc5r co-expressed with gMrap2; format: cell-based, spotted gar (Lepisosteus oculatus); conditions: Fig. 6A, 6B, vs gMc5r alone; for effect of gMrap2 co-expression on Vmax: hACTH(1–24) p = 0.001, NDP-MSH p = 0.007, T-test; for effect of gMrap2 co-expression on ligand sensitivity: hACTH(1–24) p = 0.5
Procedure, shortened: as §1

gMc2r/gMrap1 = test: cAMP-reporter gene assay, gMc2r co-expressed with gMrap1; format: cell-based, spotted gar (Lepisosteus oculatus)
Procedure, shortened: as §1

mouse Mc4r = conditions: activation by NDP-MSH; ref Asai et al., 2013; cited from earlier work
hMc2r/mMrap1 = conditions: ref Liang et al., 2011; cited from earlier work
gMc4r/gMrap1 = test: cAMP-reporter gene assay, gMc4r co-expressed with gMrap1; format: cell-based, spotted gar (Lepisosteus oculatus); conditions: Fig. 5A, vs gMc4r alone; for effect of gMrap1 co-expression on ligand sensitivity: p = 0.49 (hACTH(1–24)), p = 0.98 (NDP-MSH)
Procedure, shortened: as §1

gMc4r = test: cAMP-reporter gene assay, gMc4r expressed alone; format: cell-based, spotted gar (Lepisosteus oculatus); conditions: p = 0.11
Procedure, shortened: as §1

gMc5r = test: cAMP-reporter gene assay, gMc5r expressed alone; format: cell-based, spotted gar (Lepisosteus oculatus); conditions: p = 0.07, T-test
gMc4r/gMrap2 = test: cAMP-reporter gene assay, gMc4r co-expressed with gMrap2; format: cell-based, spotted gar (Lepisosteus oculatus); conditions: Fig. 5B; vs gMc4r alone; p < 0.001 (both ligands); T-test
gMc5r/gMrap1 = test: cAMP-reporter gene assay, gMc5r co-expressed with gMrap1; format: cell-based, spotted gar (Lepisosteus oculatus); conditions: Fig. 6A, 6B, vs gMc5r alone; for effect of gMrap1 co-expression on Vmax: hACTH(1–24) p = 0.44, NDP-MSH p = 0.01, T-test; for effect of gMrap1 co-expression on ligand sensitivity: hACTH(1–24) p = 0.5, NDP-MSH p = 0.64
Procedure, shortened: as §1

gMc2r = test: cAMP-reporter gene assay, gMc2r expressed alone; format: cell-based, spotted gar (Lepisosteus oculatus); conditions: Fig. 2A; CHO cells, CRE-Luciferase, 4 h at 37 °C, 10^−13M to 10^−6M; n = 3
Procedure, shortened: as §1

[1] = system: Gallus gallus (chicken; c) Mc5r with cMrap1; conditions: ref Thomas et al., 2018; cited from earlier work
gMc2r/gMrap2 = test: cAMP-reporter gene assay, gMc2r co-expressed with gMrap2; format: cell-based, spotted gar (Lepisosteus oculatus); conditions: Fig. 2A, CHO cells, CRE-Luciferase, 4 h at 37 °C, 10^−13M to 10^−6M, n = 3
Procedure, shortened: as §1

Substance | effect of gMrap1 co-expression on Vmax value (gMc1r/gMrap1) | effect of gMrap1 co-expression on ligand sensitivity (gMc1r/gMrap1) | effect of gMrap2 co-expression on Vmax value (gMc1r/gMrap2) | effect of gMrap2 co-expression on ligand sensitivity (gMc1r/gMrap2) | effect of gMrap2 co-expression on Vmax value (gMc3r/gMrap2) | effect of gMrap2 co-expression on ligand sensitivity (gMc3r/gMrap2) | effect of gMrap1 co-expression on Vmax value (gMc3r/gMrap1) | effect of gMrap1 co-expression on ligand sensitivity (gMc3r/gMrap1) | effect of gMrap2 co-expression on Vmax (gMc5r/gMrap2) | effect of gMrap2 co-expression on ligand sensitivity (gMc5r/gMrap2) | effect of gMrap1 co-expression on Vmax value (gMc4r/gMrap1) | effect of gMrap1 co-expression on ligand sensitivity (gMc4r/gMrap1) | efficacy of hACTH(1–24) compared with NDP-MSH (gMc4r) | effect of gMrap2 co-expression on Vmax (gMc4r/gMrap2) | effect of gMrap1 co-expression on Vmax (gMc5r/gMrap1) | effect of gMrap1 co-expression on ligand sensitivity (gMc5r/gMrap1) | further results
ACTH |  |  |  |  |  |  |  |  |  |  |  |  |  |  |  |  | effect of Mrap1 co-expression on sensitivity to stimulation by ACTH (Mc2r and Mc5r orthologs): enhanced sensitivity to stimulation by ACTH; stimulation of hMc2r/Mrap1 by ACTH (hMc2r): in the correct configuration to be stimulated by ACTH; effect of Mrap2 co-expression on sensitivity for activation by ACTH (zebrafish Mc4r; ref Josep Agulleiro et al.): sensitivity for activation by ACTH increases as well
Nle^4, D-Phe^7-α-MSH [NDP-MSH] | decrease in the Vmax value | had no effect on sensitivity to stimulation; also recorded: no effect on the sensitivity of gMc1r | no effect on the Vmax value | no effect, in either a positive or negative manner, on the sensitivity of gMc1r | decrease in the Vmax value | no effect either positive or negative on the sensitivity of gMc3r | no effect on the Vmax value | had no effect on sensitivity to stimulation | increase in Vmax | did not increase sensitivity; also recorded: no effect, either positive or negative, on the sensitivity of the receptor | no effect on the Vmax value | had no effect on sensitivity to stimulation; also recorded: no statistical effect on the sensitivity of gMc4r | can be activated with equal efficacy | statistically higher than the Vmax for the dose response curve when gMc4r was expressed alone; also recorded: comparable in magnitude to the Vmax value for the gMc4r/gMrap2 cells stimulated hACTH(1–24); also recorded: the amplitude of stimulation (Vmax) also increased for both ligands | increase in Vmax | had no effect on sensitivity to stimulation; also recorded: no effect, either positive or negative, on the sensitivity of the receptor | sensitivity to NDP-MSH compared with hACTH(1–24) (gMc1r): much more sensitive to stimulation by NDP-MSH than to stimulation by hACTH(1–24); sensitivity to NDP-MSH compared with hACTH(1–24) (gMc3r): higher sensitivity for stimulation by NDP-MSH than by stimulation with hACTH(1–24); activation of gMc2r/gMrap1 by NDP-MSH (gMc2r/gMrap1; Fig. 2B, CHO cells, 4 h at 37 °C, 10^−12M to 10^−6M, n = 3): low level of activation (only at 10^−7M and 10^−6M); also recorded: activation was observed, but only at concentrations of 10^−7 M and 10^−6M; also recorded: weak activation only at 10 ^7M and 10^−6M; also recorded: could be activated to a limited degree by NDP-MSH at concentrations of 10^−7M and 10^−6M; degree of stimulation relative to stimulation at saturation by hACTH(1–24) (gMc2r/gMrap1; NDP-MSH at 10^−6 M vs 10^−9M hACTH(1–24), Fig. 2B): roughly 40%; effect of Mrap2 co-expression on ligand sensitivity (mouse Mc4r): enhances ligand sensitivity of the receptor to activation by NDP-MSH; response to NDP-MSH (hMc2r/mMrap1): did not evoke a response; EC50 of NDP-MSH compared with hACTH (1–24) (gMc5r): not statistically different from stimulation with hACTH (1–24); effect of Mrap2 co-expression on ligand sensitivity (zebrafish Mc4r; activation by NDP-MSH, ref Sebag et al.): enhances ligand sensitivity of the receptor to activation by NDP-MSH
hACTH(1–24): Human (h) ACTH(1–24), purchased from Sigma-Aldrich; 96% primary sequence identity with gACTH(1–24) | decrease in the Vmax value | had no effect on sensitivity to stimulation | no effect on the Vmax value | no effect, in either a positive or negative manner, on the sensitivity of gMc1r | no effect on the Vmax value | no effect either positive or negative on the sensitivity of gMc3r | no effect on the Vmax value | had no effect on sensitivity to stimulation | increase in the Vmax value | did not affect sensitivity; also recorded: no effect, either positive or negative, on the sensitivity of the receptor | no effect on the Vmax value | had no effect on sensitivity to stimulation; also recorded: no statistical effect on the sensitivity of gMc4r | can be activated with equal efficacy | statistically higher than the Vmax for the dose response curve when gMc4r was expressed alone; also recorded: the amplitude of stimulation (Vmax) also increased for both ligands | no change in the Vmax value | had no effect on sensitivity to stimulation; also recorded: negligible shift in sensitivity; also recorded: no effect, either positive or negative, on the sensitivity of the receptor | activation of gMc2r expressed alone by hACTH(1–24) (gMc2r): activation of gMc2r did not occur when the receptor was expressed alone; also recorded: did not result in activation of the receptor; also recorded: no activation when expressed alone; effect of gMrap1 co-expression on ligand sensitivity (gMc3r/gMrap1; listed as hACTH (1–24)): no effect either positive or negative on sensitivity; activation of gMc2r co-expressed with gMrap1 by hACTH(1–24) (gMc2r/gMrap1; Fig. 2A, CHO cells, CRE-Luciferase, 4 h at 37 °C, n = 3): obligatory requirement for co-expression with gMrap1 in order for the receptor to be activated by hACTH(1–24); also recorded: activation of the receptor was recovered; concentration at which activation reached saturation (gMc2r/gMrap1; Fig. 2B, CHO cells, 4 h at 37 °C): 10^−9 M; effect of cMrap1 co-expression on sensitivity to stimulation [1]: significantly increased the sensitivity; activation of gMc2r co-expressed with gMrap2 (gMc2r/gMrap2): activation did not occur; also recorded: gMrap2 did not facilitate activation of gMc2r; activation of gMc2r co-expressed with gMrap2 (gMc2r/gMrap2; listed as hACTH (1–24)): there was no activation
